Compound activity from PubChem.
Jurkat NFkB inh: inhibitors of the PMA/ionomycin-induced NF-kB reporter in Jurkat cells. inhibition, % at 4 µM. actives 0.53% (n = 330,000). PMA/ionomycin-induced NF-kB luciferase reporter, luminescence; in the data active = inhibition above about 50%
hiPSC survival: hiPSC single-cell survival enhancement; AID 602274; ATPlite luminescence; 100% = ROCK inhibitor wells, 0% = DMSO; survival enhancement, % at 20 µM; actives 0.044% (n = 360,000); in the data active = survival enhancement above about 18%;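 also: cells exposed to compounds for 16 hours before the ATP read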
Gli-Sufu block: antagonists of Gli-Sufu signaling; Sufu-KO-LIGHT fibroblasts, Gli luciferase reporter luminescence; inhibition, % at 5 µM; actives 0.74% (n = 340,000); AID 588413;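 active = inhibition above about 55%, limit read from the data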;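 also: 0% = DMSO-treated cells and 100% = wells with medium but no cells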
697 NFkB inh: lowers PMA/ionomycin-induced NF-kB signal in 697 B cells; 697 B-cell NF-kB luciferase reporter, 16 h; inhibition, % at 4 µM; actives 0.33% (n = 330,000); AID 435022; in the data active = inhibition above about 35%
TAG inh: triacylglycerol accumulation inhibition. actives 0.66% (n = 230,000). H9c2 cells, Nile Red lipid (TAG) fluorescence; cells loaded with 200 µM oleic acid. inhibition, % at 12.5 µM. AID 651582;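 active = pattern-corrected inhibition of lipid staining of at least 50% with the nuclear-stain viability signal not falling by more than 50%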;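 also: 0% = DMSO wells and 100% = triacsin C control wells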
Lipid droplet: hepatic lipid droplet formation modulation; actives 0.4% (n = 240,000); AML12 mouse hepatocytes, oleate lipid droplets, BODIPY imaging; inhibition, % at 6.5 µM; AID 1656;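 active = lipid droplet intensity inhibited by at least 50%, with more than 500 cells counted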
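Assay system: AML12 hepatocytes (mouse) / Also added: 100 µM oleic acid challenge / Times: overnight treatment with compound plus oleate / Detection: high-content imaging of BODIPY-stained droplets and DAPI nuclei / Evaluation: % inhibition of lipid droplet signal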
Gli-Sufu confirm: confirmation of Gli-SUFU pathway antagonists; shares compounds with Gli-Sufu block; Sufu-KO-LIGHT cells, Gli luciferase reporter, luminescence; inhibition, % at 5 µM; actives 40% (n = 2,500); AID 602428;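 active = mean inhibition at 5 µM reaching about 45%, limit read from the data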;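 also: plate controls were DMSO-treated cells for no effect and wells lacking cells for full effect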
Gli cytotox: cytotoxic in Gli-SUFU antagonist counter-screen; shares compounds with Gli-Sufu block; Sufu-KO-LIGHT cells cytotoxicity, ATP luminescence; cytotoxicity, % at 5 µM; actives 32% (n = 2,500); AID 651994;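 active = mean cytotoxicity at 5 µM above about 25%, limit read from the data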;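 also: cells exposed to compound overnight for roughly 16 to 18 hours; plate controls were DMSO wells with cells for no effect and medium without cells for full effect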
Wnt3a cs: inhibits Wnt3a reporter, counter-screen for Gli-SUFU antagonists. shares compounds with Gli-Sufu block. Wnt-LIGHT cells, Wnt3a-driven luciferase reporter, luminescence. inhibition, % at 6.25 µM. actives 20% (n = 2,500). AID 651995;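 active = mean inhibition above about 25%, limit read from the data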
An asterisk follows results filed as active; . = no result shown; ! = not confirmed by another sample. Most compounds without a hit are left out; they make up all but 1.8% or so of the library.

SMILES | Jurkat NFkB inh | hiPSC survival | Gli-Sufu block | 697 NFkB inh | TAG inh | Lipid droplet | Gli-Sufu confirm | Gli cytotox | Wnt3a cs
CC(C)(C)OC(=O)C[C@@H]1C/C=C\C[C@H](CC(=O)N(CCO)Cc2ccccc2)C(=O)N2CCC[C@H]2COC1=O | -7 | -3 | -10 | 5 | -13 | . | . | . | .
N=c1c(-c2nc3ccccc3[nH]2)cc(C(=O)c2ccco2)nn1-c1ccccc1 | 5 | -1 | 62* | -13 | . | 8 | 35 | 6 | -118
Cc1cc(Nc2ccc3c(c2)OCCO3)c2cc(Cl)ccc2n1 | 4 | -1 | 31 | -31 | . | 2 | . | . | .
CCCCN(C(=O)C(C)Oc1ccc(Cl)cc1)c1c(N)n(CCCC)c(=O)[nH]c1=O (stereo not drawn) | 8 | 0 | 8 | 16 | 4 | . | . | . | .
C(=C\c1ccco1)/C1=NN(c2ccccc2)C(c2ccco2)C1 (stereo not drawn) | 9 | 1 | -20 | -42 | 3 | 15 | . | . | .
Cc1nnc(NCc2ccncc2)c2ccccc12 | 5 | 0 | 51 | 2 | 7 | . | 22 | 19 | -5
COC(=O)C(CC(C)C)NC(=O)C(Cc1ccccc1)NC(=O)C1CCCN1C(=O)OC(C)(C)C (stereo not drawn) | 8 | 2 | -2 | 15 | 8 | 0 | . | . | .
COc1ccc2c(c1)c(C)cc[n+]2Cc1ccccc1 | 9 | 0 | 65* | -17 | -33 | -21 | 67* | 22 | 23
CC(=O)N(c1ccc(Cl)cc1)c1c[nH]c2ccccc12 | 17 | 2 | 56* | 5 | . | . | 14 | 8 | -11
CC(CC(=O)N1CCN(c2cccc(Cl)c2)CC1)S(=O)(=O)c1ccc2c(c1)NC(=O)CO2 (stereo not drawn) | 16 | 0 | 59* | -50 | . | -65 | 51* | 20 | 0
O=c1ccc(-c2ccc(S(=O)(=O)NCC3CCN(Cc4cccc(F)c4)CC3)s2)n[nH]1 | -21 | 0 | 59* | 1 | . | -4 | 13 | 22 | -5
O=C(c1ccccc1)c1ccc2c(c1)OCCCO2 | -71 | 0 | -76 | -125 | 5 | 6 | . | . | .
O=C(Nc1cccc(NC(=O)c2ccco2)c1)c1ccccc1 | -23 | -1 | 52 | -10 | . | 12 | 16 | 7 | 18
Cc1ccc(NC(=O)C2CCCN(C(=O)c3ccc(Cl)cc3)C2)cc1S(=O)(=O)N1CCOCC1 (stereo not drawn) | 19 | 0 | 21 | -2 | 3 | -17 | . | . | .
Cc1ccc(N2CC(NC(=O)C(=O)c3c(C)[nH]c4ccccc34)CC2=O)cc1C (stereo not drawn) | -3 | 0 | -3 | 20 | 6 | . | . | . | .
Cc1cc(S(=O)(=O)N2CCCC(C(=O)Nc3ccc(C(=O)O)cc3)C2)ccc1Cl (stereo not drawn) | -5 | 7 | 55* | -1 | 1 | 2 | 16 | -7 | 14
Cc1ccc(NC(=O)Cn2ccc([N+](=O)[O-])n2)cc1C | -7 | 0 | 4 | 6 | -14 | 14 | . | . | .
COc1cccc(O)c1CN1CCC(C(=O)Nc2ccc(Oc3cccnc3)cc2)CC1 | -6 | 0 | 51 | -20 | -11 | -5 | 35 | 5 | 4
CCOC(=O)c1sc2ncc([N+](=O)[O-])cc2c1N | -5 | 0 | 0 | -11 | 12 | -3 | . | . | .
COc1cc(C=c2c3ccccc3n3c2cc(-c2ccccc2)[n+]3C)cc(OC)c1OC | . | -3 | 14 | . | -18 | . | . | . | .
O=C(Cn1cnc2ccccc21)Nc1cccc(S(=O)(=O)N2CCCC2)c1 | 28 | 0 | 54 | -1 | -28 | . | 53* | 14 | 17
COC(=O)c1ccc(/C=N/NC(=S)NCCN2CCOCC2)cc1 | -13 | 0 | 30 | -11 | 4 | -8 | . | . | .
Cn1c(Cc2csc(N)n2)nnc1SCC(=O)NCc1ccccc1 | -12 | -2 | 95* | -3 | . | 3 | 4 | 2 | -17
O=C(N/N=C\c1c(O)ccc2ccccc12)c1ccc(Cn2cccn2)o1 | 40 | 1 | 58* | 9 | . | -18 | 69* | 26* | 59*
Cc1ncc(CO)c(/C=N/NC(=O)c2cc(Br)ccc2O)c1O | -2 | 0 | 96* | 9 | -11 | 3 | 9 | 22 | 3
SMILES | Jurkat NFkB inh | hiPSC survival | Gli-Sufu block | 697 NFkB inh | TAG inh | Lipid droplet | Gli-Sufu confirm | Gli cytotox | Wnt3a cs
CC(=O)Nc1ccc(NC(=O)C(C)OC(=O)C2CCN(S(=O)(=O)c3ccc4c(c3)OCCO4)CC2)cc1 (stereo not drawn) | 2 | 0 | -7 | 14 | -11 | . | . | . | .
Cc1cc(NC(=O)C2=C(O)c3ccccc3S(=O)(=O)N2C)no1 | 0 | 1 | 62* | 11 | -2 | 1 | 3 | 28* | -9
C/C(=N\NC(=O)C(=O)Nc1cccc(Cl)c1)c1ccncc1 | 13 | -1 | 61* | -11 | . | -15 | 59* | 35* | 13
O=C(C1CCN(Cc2ccc(F)cc2)CC1)N(CCc1ccccc1)Cc1ccccc1 | 0 | -2 | 58* | 5 | -27 | -22 | 24 | 2 | -49
CCOc1c(Br)cc(C(=O)N2CCCN(C)CC2)cc1OC | -12 | -1 | 4 | -7 | . | -7 | . | . | .
COc1ccc(-c2cn(-c3ccc(Cl)cc3)c3[n+]2CCCCC3)cc1 | 18 | 0 | 80* | -18 | -9 | 1 | 78* | 31* | 20
CCOc1ccc(CN(C)C(=O)CNC(=O)C2CCCCC2)cc1OC | -7 | 0 | -5 | -26 | . | 23 | . | . | .
O=C(N/N=C/C=C/c1ccc(Br)cc1)C(O)c1ccccc1 (stereo not drawn) | -3 | -2 | -9 | -1 | . | 4 | . | . | .
CCOC(=O)C1(C)CCN1C(=O)c1cc(F)cc(F)c1 (stereo not drawn) | . | 3 | . | . | -16 | . | . | . | .
Cc1ccc(C(C(=O)NC(C)(C)C)N(Cc2ccccc2)C(=O)c2snc(C(N)=O)c2N)o1 (stereo not drawn) | 1 | -1 | 11 | 2 | . | 9 | . | . | .
Cc1ccc(CN2CCN(c3cccc4[nH]ccc34)CC2)cc1 | -10 | 0 | 10 | 9 | . | . | . | . | .
CCOC(=O)C1(CCOc2ccccc2)CCN(Cc2cccc(OC)c2OC)CC1 | 6 | -1 | 56* | -6 | -6 | -24 | 24 | 9 | -27
Cc1ccc(-c2nnc(SCC(=O)NC3CC3)n2N)cc1 | -8 | 0 | -3 | -2 | 5 | 0 | . | . | .
